# In PubChem BioAssay:
# Active and inactive are the calls of the source.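 Rule for the calls, unless noted: active = viability loss from added drug above about 55%, and viability with drug at most 40%, in both replicates (limit read from the data, passing the limit was not always enough); inconclusive = both conditions met in only one replicate; inactive = neither replicate meets both conditions.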
# Columns and labels:
# [1] = reduced viability of SK-BR-3 breast cancer cells – cell-based, 24 h, human, pilot screen (AID 572;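 active = viability at or below 10% of carrier control in both of two separate runs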;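 note: compound exposure lasted between 18 and 24 h rather than exactly 24 h; 100% = carrier-treated control wells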); conditions: SK-BR-3 viability, CellTiter-Glo luminescence, at 10 µM, stronger effect = lower value
# [2] = HUVEC growth inhibition – cell-based, human, primary screen (AID 575;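 active = viability at or below 30% in both replicate assays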;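 note: 100% = median of untreated cell wells with 0.1% DMSO on each plate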); conditions: HUVEC proliferation, CellTiter-Glo luminescence, 72 h; at 10 µM; stronger effect = lower value
# Outline: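 System – primary HUVEC, no more than 12 passages · Medium – Low-serum (2% FBS) EBM, supplemented · Times – 72 h exposure, 37 °C, 5% CO2, 30 min RT equilibration · Measured by – luminescent ATP assay · Read-out – % viability relative to median vehicle-well signal on each plate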
# [3] = H69AR cell proliferation blockers – human, duplicate replicates, primary screen (AID 580;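 active = viability at or under a set limit in both replicates, limit being median viability minus 3 SD, cut at about 48% in these data, passing the limit was not always enough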;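 note: 100% = mean luminescence of untreated wells and 0% = no signal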); conditions: H69AR lung tumor cells viability, ATP luminescence, 72 h; at 10 µM; stronger effect = lower value
# [4] = MRP1 drug-resistance reversers in H69AR cells – cell-based, doxorubicin co-treatment, pilot screen (AID 601); conditions: CellTiter-Glo, 72 h, at 10 µM; for differential viability (reversal): stronger effect = higher value
# [5] = yeast transport mutant growth inhibition pilot in 384-well plates, post-Golgi transport modulator project (AID 636; in the data active = inhibition above about 31%); conditions: absorbance 615 nm, about 18 h, stronger effect = higher value
# [6] = growth suppression of yeast trafficking mutant, preliminary HTS, modulators of trafficking downstream of Golgi apparatus project, 1536-format plate, OD 615 nm (AID 637; in the data active = inhibition above about 30%); conditions: yeast transport mutant growth, absorbance 615 nm, 18 h; stronger effect = higher value
# [7] = H69AR cells + 2 uM doxorubicin, measured here: viability with 2 uM doxorubicin, stronger effect = lower value
# [8] = H69AR cells, compound alone cytotoxicity
Compound,viability [1],viability [2],viability [3],differential viability (reversal) ([4]; H69AR cells + 2 uM doxorubicin),"viability [4, 7] [%]","viability [4, 8] [%]",inhibition [5],inhibition [6]
CC1C/C=C/C=C/C=C/C=C/C(O[C@@H]2O[C@H](C)[C@@H](O)[C@H](N)[C@@H]2O)CC2OC(O)(CC(O)CC3OC3/C=C/C(=O)O1)CC(O)C2C(=O)O (stereo partly drawn),121% (inactive),99.7% (inactive),92.3% (inactive),8.26% (inactive),84.1,92.3,2.6% (inactive),-2.67% (inactive)
COc1ccc(C(=O)Nc2cccnc2)cc1C(=O)Nc1cccnc1,150% (inactive),79.9% (inactive),97.4% (inactive),2.72% (inactive),94.6,97.4,7.53% (inactive),-3% (inactive)
CCc1cccc2c3c([nH]c12)C(CC)(CC(=O)O)OCC3 (stereo not drawn),113% (inactive),72% (inactive),100% (inactive),1.21% (inactive),99.1,100,1.56% (inactive),0.67% (inactive)
Cc1cnc(C(=O)Nc2ccccc2-n2cccc2)cn1,94% (inactive),105% (inactive),92.4% (inactive),3.75% (inactive),88.6,92.4,-7.6% (inactive),-2.73% (inactive)
CCN(CC)C(=O)c1ccc(O)c(OC)c1,100% (inactive),90.7% (inactive),101% (inactive),0.23% (inactive),101,101,-4.94% (inactive),-5% (inactive)
COC(=O)CSc1nnc(-c2cccs2)n1-c1ccc(Cl)cc1,88% (inactive),93.8% (inactive),89.8% (inactive),6.75% (inactive),83.1,89.8,-8.49% (inactive),-4.68% (inactive)
CC(=O)c1ccccc1OCCn1nnc(-c2ccc(C)cc2)n1,108% (inactive),83.6% (inactive),80.1% (inactive),5.44% (inactive),74.6,80.1,-8.9% (inactive),2.1% (inactive)
COc1ccc(-c2cc3ccc(OCc4nn[nH]n4)cc3oc2=O)cc1,104% (inactive),99.2% (inactive),102% (inactive),14.1% (inactive),87.5,102,-6.58% (inactive),1.29% (inactive)
COc1cccc(-c2nnc(NC(=O)Cc3cccs3)s2)c1,88% (inactive),84.8% (inactive),82.6% (inactive),-14.2% (inactive),96.8,82.6,-5.34% (inactive),5.16% (inactive)
Cc1oc(-c2ccc(Cl)cc2)cc1-c1nn2c(-c3ccoc3C)nnc2s1,86% (inactive),75.3% (inactive),83.7% (inactive),-12% (inactive),95.7,83.7,18.9% (inactive),3.06% (inactive)
CCCN1CCN(C(=O)Cn2cccc2C(=O)c2ccccc2)CC1,84% (inactive),99.9% (inactive),100% (inactive),17.8% (inactive),82.2,100,-2.27% (inactive),1.27% (inactive)
Cc1ccc(Nc2nc(N)nc(CN3CCN(Cc4ccc5c(c4)OCO5)CC3)n2)cc1,93% (inactive),106% (inactive),82.2% (inactive),2.44% (inactive),79.7,82.2,-8.27% (inactive),-4.91% (inactive)
Cc1ccc(Nc2nc(Oc3ccc(=O)[nH]n3)nc(N(C)C)n2)cc1,81% (inactive),101% (inactive),94% (inactive),16.1% (inactive),77.9,94,-3.7% (inactive),1.94% (inactive)
O=C(CSc1nnc(-c2ccco2)n1CC1CCCO1)N1CCCCC1 (stereo not drawn),94% (inactive),106% (inactive),97.6% (inactive),4.84% (inactive),92.7,97.6,-3.6% (inactive),0.36% (inactive)
CCn1c(SCC(=O)Nc2cc(NC(C)=O)ccc2OC)nnc1-c1ccccn1,93% (inactive),89.6% (inactive),94.1% (inactive),8.36% (inactive),85.8,94.1,-1.51% (inactive),2.1% (inactive)
O=C(CN1CCN(c2nc(-c3ccc(Cl)cc3)cs2)CC1)NCc1ccco1,67% (inactive),95.6% (inactive),97.9% (inactive),3.06% (inactive),94.8,97.9,-5.07% (inactive),-2.18% (inactive)
